≈ marks a conversion by molar mass, not a printed value.
What was measured:
Candida albicans [1] = experiment: Antifungal activity against Candida albicans ATCC 10231 assessed as fungal growth inhibition by double dilution method; assay type: functional
Method in brief: (§1)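 Broth microdilution after CLSI M27-A3/M38-A2 with minor changes. Single colony grown overnight in YPD at 35 °C, 200 rpm. Compound final range 0.06-31.3 µg/mL; incubated 48 h at 35 °C.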

Candida albicans [2] = experiment: Antifungal activity against Candida albicans ATCC 64124 assessed as fungal growth inhibition by double dilution method; assay type: functional
Method in brief: (§2)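 Broth microdilution after CLSI M27-A3/M38-A2 with minor modifications. A single colony was grown overnight in YPD at 35 °C with shaking at 200 rpm. Cells were mixed 1:1 with compound (final 0.06-31.3 µg/mL, from DMSO stocks) and incubated 48 h at 35 °C.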

Candida albicans [3] = experiment: Antifungal activity against itraconazole/fluconazole susceptible Candida albicans ATCC MYA-2876 assessed as fungal growth inhibition by double dilution method; assay type: functional; method in brief: as §2
Candida albicans [4] = experiment: Antifungal activity against itraconazole/fluconazole resistant Candida albicans ATCC 90819 assessed as fungal growth inhibition by double dilution method; assay type: functional; method in brief: as §2
Candida albicans [5] = experiment: Antifungal activity against itraconazole/fluconazole susceptible Candida albicans ATCC MYA-2310 assessed as fungal growth inhibition by double dilution method; assay type: functional; method in brief: as §2
Candida albicans [6] = experiment: Antifungal activity against itraconazole/fluconazole resistant Candida albicans ATCC MYA-1237 assessed as fungal growth inhibition by double dilution method; assay type: functional; method in brief: as §2
Candida albicans [7] = experiment: Antifungal activity against itraconazole/fluconazole resistant Candida albicans ATCC MYA-1003 assessed as fungal growth inhibition by double dilution method; assay type: functional; method in brief: as §2
Nakaseomyces glabratus [8] = experiment: Antifungal activity against Candida glabrata ATCC 2001 assessed as fungal growth inhibition by double dilution method; assay type: functional; method in brief: as §1
Pichia kudriavzevii [9] = experiment: Antifungal activity against Pichia kudriavzevii ATCC 6258 assessed as fungal growth inhibition by double dilution method; assay type: functional; method in brief: as §1
Nakaseomyces glabratus [10] = experiment: Antifungal activity against Candida glabrata ATCC 22019 assessed as fungal growth inhibition by double dilution method; assay type: functional; method in brief: as §1
[Candida] auris [11] = Antifungal activity against Candida auris AR Bank # 0384 assessed as fungal growth inhibition by double dilution method; assay type: functional; conditions: Candidozyma auris; method in brief: as §1
[Candida] auris [12] = Antifungal activity against Candida auris AR Bank # 0390 assessed as fungal growth inhibition by double dilution method; assay type: functional; conditions: Candidozyma auris; method in brief: as §1
Cryptococcus neoformans = experiment: Antifungal activity against Cryptococcus neoformans ATCC MYA-895 assessed as fungal growth inhibition by double dilution method; assay type: functional; method in brief: as §1
Aspergillus terreus = experiment: Antifungal activity against Aspergillus terreus ATCC MYA-3633 assessed as fungal growth inhibition by double dilution method; assay type: functional
Aspergillus fumigatus [13] = experiment: Antifungal activity against Aspergillus fumigatus NRRL 163 assessed as fungal growth inhibition by double dilution method; assay type: functional
Aspergillus flavus = experiment: Antifungal activity against Aspergillus flavus ATCC MYA-3631 assessed as fungal growth inhibition by double dilution method; assay type: functional
Aspergillus nidulans = experiment: Antifungal activity against Aspergillus nidulans ATCC 38163 assessed as fungal growth inhibition by double dilution method; assay type: functional
Aspergillus fumigatus [14] = experiment: Antifungal activity against Aspergillus fumigatus NRRL 5109 assessed as fungal growth inhibition by double dilution method; assay type: functional
Aspergillus fumigatus [15] = experiment: Antifungal activity against Aspergillus fumigatus NRRL 6113 assessed as fungal growth inhibition by double dilution method; assay type: functional
[Candida] auris [16] = Antifungal activity against Candida auris AR Bank # 381 assessed as fungal growth inhibition by double dilution method; assay type: functional; conditions: Candidozyma auris; method in brief: as §1
[Candida] auris [17] = Antifungal activity against Candida auris AR Bank # 382 assessed as fungal growth inhibition by double dilution method; assay type: functional; conditions: Candidozyma auris; method in brief: as §1
[Candida] auris [18] = Antifungal activity against Candida auris AR Bank # 383 assessed as fungal growth inhibition by double dilution method; assay type: functional; conditions: Candidozyma auris; method in brief: as §1
[Candida] auris [19] = Antifungal activity against Candida auris AR Bank # 384 assessed as fungal growth inhibition by double dilution method; assay type: functional; conditions: Candidozyma auris; method in brief: as §1
[Candida] auris [20] = Antifungal activity against Candida auris AR Bank # 385 assessed as fungal growth inhibition by double dilution method; assay type: functional; conditions: Candidozyma auris; method in brief: as §1
[Candida] auris [21] = Antifungal activity against Candida auris AR Bank # 386 assessed as fungal growth inhibition by double dilution method; assay type: functional; conditions: Candidozyma auris; method in brief: as §1
[Candida] auris [22] = Antifungal activity against Candida auris AR Bank # 387 assessed as fungal growth inhibition by double dilution method; assay type: functional; conditions: Candidozyma auris; method in brief: as §1
[Candida] auris [23] = Antifungal activity against Candida auris AR Bank # 388 assessed as fungal growth inhibition by double dilution method; assay type: functional; conditions: Candidozyma auris; method in brief: as §1
[Candida] auris [24] = Antifungal activity against Candida auris AR Bank # 389 assessed as fungal growth inhibition by double dilution method; assay type: functional; conditions: Candidozyma auris; method in brief: as §1
[Candida] auris [25] = Antifungal activity against Candida auris AR Bank # 390 assessed as fungal growth inhibition by double dilution method; assay type: functional; conditions: Candidozyma auris; method in brief: as §1
Candida duobushaemulonii [26] = experiment: Antifungal activity against Candida duobushaemulonii AR Bank # 391 assessed as fungal growth inhibition by double dilution method; assay type: functional; conditions: Candidozyma duobushaemuli; method in brief: as §1
Candida duobushaemulonii [27] = experiment: Antifungal activity against Candida duobushaemulonii AR Bank # 392 assessed as fungal growth inhibition by double dilution method; assay type: functional; conditions: Candidozyma duobushaemuli; method in brief: as §1
[Candida] haemuloni [28] = Antifungal activity against Candida haemulonii AR Bank # 393 assessed as fungal growth inhibition by double dilution method; assay type: functional; conditions: Candidozyma haemuli; method in brief: as §1
Candida duobushaemulonii [29] = experiment: Antifungal activity against Candida duobushaemulonii AR Bank # 394 assessed as fungal growth inhibition by double dilution method; assay type: functional; conditions: Candidozyma duobushaemuli; method in brief: as §1
[Candida] haemuloni [30] = Antifungal activity against Candida haemulonii AR Bank # 395 assessed as fungal growth inhibition by double dilution method; assay type: functional; conditions: Candidozyma haemuli; method in brief: as §1
Kodamaea ohmeri = experiment: Antifungal activity against Kodamaea ohmeri AR Bank # 396 assessed as fungal growth inhibition by double dilution method; assay type: functional; method in brief: as §1
Pichia kudriavzevii [31] = experiment: Antifungal activity against Pichia kudriavzevii AR Bank # 397 assessed as fungal growth inhibition by double dilution method; assay type: functional; method in brief: as §1
Clavispora lusitaniae = experiment: Antifungal activity against Clavispora lusitaniae AR Bank # 398 assessed as fungal growth inhibition by double dilution method; assay type: functional; method in brief: as §1
Saccharomyces cerevisiae [32] = experiment: Antifungal activity against Saccharomyces cerevisiae AR Bank # 399 assessed as fungal growth inhibition by double dilution method; assay type: functional; method in brief: as §1
Saccharomyces cerevisiae [33] = experiment: Antifungal activity against Saccharomyces cerevisiae AR Bank # 400 assessed as fungal growth inhibition by double dilution method; assay type: functional; method in brief: as §1
J774.A1 = experiment: Cytotoxicity against J774A.1 cells assessed as reduction in cell viability at 31.3 microg/ml; assay type: toxicity, cell-based; conditions: mouse, dose 31.3 µg/ml
Method in brief: (§3)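 Cells in DMEM with 10% FBS and 1% Pen/Strep, seeded at 10,000 cells/well and held overnight at 37 °C, 5% CO2. Compounds added at final 31.3-0.12 µg/mL (0.05% DMSO vehicle) for 24 h. Resazurin then added for 6 h; fluorescence read at ex 560/em 590. Triton X-100 1% as positive control; values normalized to vehicle. Run in quadruplicate.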

HEK293 = experiment: Cytotoxicity against human HEK-293 cells assessed as reduction in cell viability at 31.3 microg/ml; assay type: toxicity, cell-based; conditions: dose 31.3 µg/ml; method in brief: as §3

C[C@@H]1[C@H](O)[C@@H](C)/C=C/C=C/C=C/C=C/C=C/C=C/C=C/[C@H](O[C@@H]2O[C@H](C)[C@@H](O)[C@H](N)[C@@H]2O)C[C@@H]2O[C@](O)(C[C@@H](O)C[C@@H](O)[C@H](O)CC[C@@H](O)C[C@@H](O)CC(=O)O[C@H]1C)C[C@H](O)[C@H]2C(=O)O [AMPHOTERICIN B]
MIC (Candida albicans [1]): 1.95 µg/mL (≈ 2.11 µM) | MIC (Candida albicans [2]): 1.95 µg/mL (≈ 2.11 µM) | MIC (Candida albicans [3]): 1.95 µg/mL (≈ 2.11 µM) | MIC (Candida albicans [4]): 0.98 µg/mL (≈ 1.06 µM) | MIC (Candida albicans [5]): 0.98 µg/mL (≈ 1.06 µM) | MIC (Candida albicans [6]): 1.95 µg/mL (≈ 2.11 µM) | MIC (Candida albicans [7]): 0.98 µg/mL (≈ 1.06 µM) | MIC (Nakaseomyces glabratus [8]): 0.98 µg/mL (≈ 1.06 µM) | MIC (Pichia kudriavzevii [9]): 0.98 µg/mL (≈ 1.06 µM) | MIC (Nakaseomyces glabratus [10]): 0.98 µg/mL (≈ 1.06 µM) | MIC ([Candida] auris [11]): 1.95 µg/mL (≈ 2.11 µM) | MIC ([Candida] auris [12]): 1.95 µg/mL (≈ 2.11 µM) | MIC (Cryptococcus neoformans): 7.8 µg/mL (≈ 8.44 µM) | MIC (Aspergillus terreus): 3.9 µg/mL (≈ 4.22 µM) | MIC (Aspergillus fumigatus [13]): 0.98 µg/mL (≈ 1.06 µM) | MIC (Aspergillus flavus): 31.3 µg/mL (≈ 33.9 µM) | MIC (Aspergillus nidulans): 15.6 µg/mL (≈ 16.9 µM) | MIC (Aspergillus fumigatus [14]): 0.98 µg/mL (≈ 1.06 µM) | MIC (Aspergillus fumigatus [15]): 1.95 µg/mL (≈ 2.11 µM) | MIC ([Candida] auris [16]): 0.98 µg/mL (≈ 1.06 µM) | MIC ([Candida] auris [17]): 0.98 µg/mL (≈ 1.06 µM) | MIC ([Candida] auris [18]): 1.95 µg/mL (≈ 2.11 µM) | MIC ([Candida] auris [19]): 1.95 µg/mL (≈ 2.11 µM) | MIC ([Candida] auris [20]): 1.95 µg/mL (≈ 2.11 µM) | MIC ([Candida] auris [21]): 0.98 µg/mL (≈ 1.06 µM) | MIC ([Candida] auris [22]): 0.98 µg/mL (≈ 1.06 µM) | MIC ([Candida] auris [23]): 1.95 µg/mL (≈ 2.11 µM) | MIC ([Candida] auris [24]): 1.95 µg/mL (≈ 2.11 µM) | MIC ([Candida] auris [25]): 1.95 µg/mL (≈ 2.11 µM) | MIC (Candida duobushaemulonii [26]): 7.8 µg/mL (≈ 8.44 µM) | MIC (Candida duobushaemulonii [27]): 7.8 µg/mL (≈ 8.44 µM) | MIC ([Candida] haemuloni [28]): 15.6 µg/mL (≈ 16.9 µM) | MIC (Candida duobushaemulonii [29]): 0.98 µg/mL (≈ 1.06 µM) | MIC ([Candida] haemuloni [30]): 3.9 µg/mL (≈ 4.22 µM) | MIC (Kodamaea ohmeri): 1.95 µg/mL (≈ 2.11 µM) | MIC (Pichia kudriavzevii [31]): 0.49 µg/mL (≈ 0.53 µM) | MIC (Clavispora lusitaniae): 3.9 µg/mL (≈ 4.22 µM) | MIC (Saccharomyces cerevisiae [32]): 15.6 µg/mL (≈ 16.9 µM) | MIC (Saccharomyces cerevisiae [33]): 1.95 µg/mL (≈ 2.11 µM) | Activity (J774.A1): Non-Toxic | Activity (HEK293): Non-Toxic
